Rtt109 HAT inh = inhibitors of C. albicans Rtt109/Vps75 HAT, primary screen, biochemical, ThioGlo CoA-SH fluorescence, plate reader; 0.16% of 330,000 active; inhibition, % at 34.9 µM; AID 540336, 2011; Histone acetyltransferase RTT109 (Candida albicans (strain SC5314 / ATCC MYA-2876)), …; purified Rtt109/Vps75, 4 h;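 active = inhibition of at least 50% in every replicate; inconclusive = best replicate reaches 50% inhibition but some replicates fall short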
Target sequence (Q5AAJ8 whole entry, looked up): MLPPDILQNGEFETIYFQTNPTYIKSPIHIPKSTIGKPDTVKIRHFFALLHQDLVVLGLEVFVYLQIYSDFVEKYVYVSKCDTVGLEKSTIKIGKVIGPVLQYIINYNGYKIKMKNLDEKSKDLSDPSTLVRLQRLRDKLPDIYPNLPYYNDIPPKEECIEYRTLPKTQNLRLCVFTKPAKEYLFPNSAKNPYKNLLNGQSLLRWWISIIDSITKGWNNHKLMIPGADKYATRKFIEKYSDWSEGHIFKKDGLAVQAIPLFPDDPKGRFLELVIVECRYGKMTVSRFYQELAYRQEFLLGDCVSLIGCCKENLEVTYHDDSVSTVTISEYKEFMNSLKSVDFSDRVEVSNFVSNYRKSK
SR-BI DiI-HDL act = activators of SR-BI mediated DiI-HDL uptake, primary screen, ldlA[mSR-BI] CHO cells, DiI fluorescence | 0.096% of 320,000 active | 3 h; 100 = double the neutral-control signal | activation, % at 12.5 µM | AID 504775, 2011;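 active = mean replicate activation of at least 60% and every replicate at or above 60%; inconclusive = mean or all-replicate condition met, but not both; inactive = mean below 60% and not all replicates reaching 60%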;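 note: 0% = median plate neutral-control signal and 100% = twice that signal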
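material = CHO ldlA[mSR-BI] cells | medium = Ham's F12 with 0.5% BSA, HEPES 25 mM, pH 7.4 | reagent = fluorescent DiI-HDL, 10 µg/mL final | compound dosing = single-point compound dose | incubation = 3 h, 37 °C | measured by = bottom-read fluorescence, 550/595 nm | measure = HDL uptake via cellular fluorescence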
PglD inh = C. jejuni PglD acetyltransferase inhibitors, primary screen, biochemical, DTNB colorimetric, single point; 0.098% of 360,000 active; purified PglD enzyme, DTNB colorimetric CoA detection; inhibition, % at 12.5 µM; UDP-N-acetylbacillosamine N-acetyltransferase PglD (Campylobacter jejuni); in the data active = inhibition above about 16%, passing the limit was not always enough; inconclusive = no clear call, values can overlap the other calls
N-glyco inh = increase of ERlucT glycosylation luciferase signal, primary screen, N-linked glycosylation inhibitor project, D54 ERlucT cells, luminescence, set 2 | D54 ERlucT glycosylation luciferase reporter, 24 h; percent of 100 nM tunicamycin response | 0.23% of 360,000 active | reporter increase, % at 12.5 µM | AID 588692, 2011;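 active = mean luciferase reporter signal, scaled so untreated is 0 and the glycosylation-blocking control 100, at or above a set limit in every replicate; inconclusive = mean reaches the limit but not every replicate does; inactive = mean below the limit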;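 note: luciferase carries N-glycosylation sites so blocking glycosylation raises the light; 0% = median of neutral control wells and 100% = median of 100 nM tunicamycin wells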
SR-BI HDL uptake = inhibitors of SR-BI mediated HDL lipid uptake, primary screen, ldlA[mSR-BI] cells, fluorescence, single point; ldlA[mSR-BI] CHO cells, DiI-HDL uptake fluorescence, 3 h; inhibition, % at 12.5 µM; Scavenger receptor class B member 1 (Mus musculus), Q61009; 0.96% of 320,000 active;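 active = mean replicate inhibition of at least 70% and a set share of replicates each scoring 70 or more; inconclusive = meets just one of the two criteria; inactive = fails both criteria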;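 note: 0% = median of neutral control wells and 100% = median of positive control wells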
HIV Env fusion = inhibitors of HIV-1 Env-driven cell-cell fusion, primary screen, HeLa-JRFL effector, CEM21 target cells, luciferase; AID 651610, 2012; inhibition, % at 12.3 µM; 1.1% of 360,000 active;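 active = mean replicate inhibition score of at least 50 and every replicate individually at or above 50; inconclusive = only one of the two criteria met; inactive = mean below 50 and not all replicates reaching 50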;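 note: 0% = plate neutral controls and 100% = maraviroc near 300 nM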
Active calls of the source: *; ? = inconclusive; nt = no result given; [ ] = another dose, or the depositor's remark. Shown are actives, neighbours in structure and some others; about 1.9% of the full set was active somewhere.

SMILES	Rtt109 HAT inh	SR-BI DiI-HDL act	PglD inh	N-glyco inh	SR-BI HDL uptake	HIV Env fusion
CCNC(=O)Nc1ccc2c(c1)C(=O)N(C)[C@@H]1CC[C@@H](CC(=O)NCC3CCCCC3)O[C@@H]1CO2	nt	nt	-2.1	nt	nt	56.6*[16.7 µM]
Cc1cccc(NC(=O)CSCC(=O)Nc2cc(C(F)(F)F)ccc2N2CCOCC2)c1	nt	nt	5.4	1.2	nt	68.5*
COc1ccc(C2=CSC(/N=C/c3ccc(F)cc3)=NN2)cc1	5.0	-75.4	-3.5	0.9	75.4*	nt
Cc1ccc(/C=N/NC(=O)c2c(-c3ccccc3)noc2C)o1	14.4	6.5	nt	0.9	-6.5	20.6
O=C(Nc1ccccc1N1CCOCC1)C1CCN(S(=O)(=O)c2ccccc2F)CC1	3.1	214.3*	-0.7	-0.5	-214.3	nt
CCOC(=O)CSc1nc2ccccc2c(=O)n1CC1COc2ccccc2O1 (centres undefined)	-6.0	9.1	2.0	-1.3	-9.1	64.7*
COc1ccc([C@@H]2[C@@H]3C(=O)N(C(C)(C)C)C(=O)[C@@H]3[C@]3(Cc4ccccc4)C(=O)N(c4cccc(Cl)c4)C(=O)N23)cc1	2.6	7.3	-5.1	?	-7.3	79.7*
Cc1ccc2c(c1)[C@H]1[C@H](CO2)[C@H](c2ccccc2)[C@]2(C)C(=O)Nc3ccccc3C(=O)N12	-3.3	-26.8	3.4	13.4	26.8	27.3
O=C(N/N=C/c1c(-c2ccccc2)[nH]c2ccccc12)c1cccnc1	14.8	-75.2	nt	?	75.2*	-5.4
CCCC#Cc1ccc2c(c1)O[C@H](CN(C)S(=O)(=O)c1cccc(F)c1)[C@H](C)CN([C@H](C)CO)S2(=O)=O	nt	nt	1.3	nt	nt	43.1[16.7 µM]
N#Cc1nc(-c2ccc(OCc3ccc(Cl)cc3)cc2)oc1N1CCOCC1	nt	-75.5	-2.9	1.8	75.5*	nt
CCn1c(Cn2nnc(-c3ccccc3)n2)nnc1SCC(=O)Nc1cccc(C(C)=O)c1	2.4	-66.9	0.7	-0.3	66.9	nt
O=S(=O)(N[C@H]1CC[C@@H](CCn2cc(C3CC3)nn2)O[C@@H]1CO)c1ccc(F)cc1	nt	nt	-0.5	nt	nt	-12.1[16.7 µM]
COCC(=O)Nc1ccc2c(c1)C(=O)N(C)[C@H]1CC[C@H](CC(=O)NC3CCCC3)O[C@H]1CO2	nt	nt	1.8	nt	nt	56.8*[16.7 µM]
CN1CC(c2ccccn2)C2(SC(=S)N(Cc3ccccc3)C2=O)C12C(=O)Nc1ccccc12 (centres undefined)	-9.5	28.5	1.1	3.0	-28.5	-5.5
CCCC#Cc1ccc2c(c1)O[C@H](CN(C)C(=O)c1ccccn1)[C@H](C)CN([C@@H](C)CO)S2(=O)=O	nt	nt	-2.2	nt	nt	13.0[16.7 µM]
O=C(NNC1=Nc2ccccc2SC1)c1ccc(F)cc1	2.4	-39.5	nt	16.6	39.5	-9.2
COc1ccc(NC(=O)CNS(=O)(=O)c2cccs2)c(OC)c1	62.6*	-16.4	0.1	1.5	16.4	nt
C[C@H]1CN([C@@H](C)CO)C(=O)c2c(c3ccccc3n2C)-c2ccccc2CO[C@@H]1CN(C)S(=O)(=O)c1ccc(Cl)cc1	nt	nt	-0.7	nt	nt	nt
O=C(COC(=O)c1cccc(S(=O)(=O)N2CCOCC2)c1)NCc1ccccc1	-1.7	7.1	nt	-0.7	-7.1	68.1*
CN(C)S(=O)(=O)c1cc(NC(=O)C2=COCCO2)ccc1Cl	-2.0	1.5	-2.3	3.9	-1.5	7.9
C[C@@H]1CN([C@H](C)CO)S(=O)(=O)c2ccc(C3=CCCC3)cc2O[C@@H]1CN(C)Cc1cncnc1	nt	nt	0.7	nt	nt	16.2[16.7 µM]
Cc1noc(C)c1NC(=O)Nc1ccc2c(c1)C(=O)N([C@@H](C)CO)C[C@H](C)[C@H](CN(C)CC1CCCCC1)OCCCC[C@H](C)O2	nt	nt	1.0	nt	nt	7.6[16.7 µM]
C[C@@H]1CN([C@@H](C)CO)C(=O)c2cc(C#Cc3ccccc3F)cnc2O[C@@H]1CN(C)S(=O)(=O)c1ccccc1F	nt	nt	0.5	nt	nt	56.2*[16.7 µM]
O=C(COC(=O)C1Cc2ccccc2CN1C(=O)c1ccccc1Cl)Nc1ccc(N2CCOCC2)cc1 (centres undefined)	6.6	-76.1	1.7	1.7	76.1*	nt

Bioassay records deposited in PubChem by Broad Institute.
